# Reference: ChEMBL document CHEMBL4359830, “Discovery and structure-activity relationship of novel diphenylthiazole derivatives as BTK inhibitor with potent activity against B cell lymphoma cell lines” (Eur J Med Chem, 2019)
# Target: Tyrosine-protein kinase BTK (Homo sapiens, UniProt Q06187)
# Test: Inhibition of human recombinant full length N-terminal His tagged BTK expressed in baculovirus infected Sf9 cells using poly (Glu,Tyr) 4:1 as substrate measured after 60 mins in presence of ATP by ADP-Glo kinase assay
# Conditions: not given
# Chain of Tyrosine-protein kinase BTK (Q06187 whole entry): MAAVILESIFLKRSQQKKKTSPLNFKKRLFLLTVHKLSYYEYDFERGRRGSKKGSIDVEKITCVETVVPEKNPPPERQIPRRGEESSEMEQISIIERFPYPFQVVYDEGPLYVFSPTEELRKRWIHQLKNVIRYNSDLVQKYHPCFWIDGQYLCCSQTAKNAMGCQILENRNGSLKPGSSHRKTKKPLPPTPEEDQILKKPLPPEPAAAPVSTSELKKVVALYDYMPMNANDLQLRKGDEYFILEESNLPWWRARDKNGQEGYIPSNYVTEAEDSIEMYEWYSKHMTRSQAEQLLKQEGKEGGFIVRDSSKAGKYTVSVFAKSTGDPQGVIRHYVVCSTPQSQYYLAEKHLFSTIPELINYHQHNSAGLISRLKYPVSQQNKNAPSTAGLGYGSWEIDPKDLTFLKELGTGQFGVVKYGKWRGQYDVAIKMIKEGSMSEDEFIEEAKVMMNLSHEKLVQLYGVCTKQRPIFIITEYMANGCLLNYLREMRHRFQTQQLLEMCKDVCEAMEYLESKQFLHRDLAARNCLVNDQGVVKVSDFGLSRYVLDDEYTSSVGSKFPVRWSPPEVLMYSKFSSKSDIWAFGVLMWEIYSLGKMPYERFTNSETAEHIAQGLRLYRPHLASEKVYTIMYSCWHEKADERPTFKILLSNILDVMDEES
row,Compound,IC50
1,CN1CCN(c2ccc(Nc3nc(-c4cccc(NC(=O)c5ccccc5F)c4)sc3C(=O)O)cc2)CC1,21.9 µM
2,CC(C)(C)c1ccc(C(=O)Nc2cccc(-c3nc(Nc4ccc(N5CCOCC5)cc4)c(C(=O)O)s3)c2)cc1,5.32 µM
3,CN1CCN(c2ccc(Nc3nc(-c4cccc(NC(=O)[C@H]5CC[C@H](C)CC5)c4)sc3C(N)=O)cc2)CC1,0.105 µM
4,NC(=O)c1sc(-c2cccc(NC(=O)c3ccc(F)cc3)c2)nc1Nc1ccc(N2CCOCC2)cc1,0.258 µM
5,O=C(Nc1cccc(-c2nc(Nc3ccc(N4CCOCC4)cc3)c(C(=O)O)s2)c1)c1ccc(C(F)(F)F)cc1,38.1 µM
6,CC(C)NC(=O)c1sc(-c2cccc(NC(=O)c3ccc(C(C)(C)C)cc3)c2)nc1Nc1ccc(N2CCOCC2)cc1,62.8 µM
7,NC(=O)c1sc(-c2cccc(NC(=O)c3ccc(C(F)(F)F)cc3)c2)nc1Nc1ccc(N2CCOCC2)cc1,6.75 µM
8,CN(C)c1ccc(C(=O)Nc2cccc(-c3nc(Nc4ccc(N5CCOCC5)cc4)c(C(=O)O)s3)c2)cc1,21 µM
9,CC(C)(C)c1ccc(C(=O)Nc2cccc(-c3nc(Nc4ccc(C(=O)N5CCOCC5)cc4)c(C(N)=O)s3)c2)cc1,0.333 µM
10,CCOC(=O)c1sc(-c2cccc(NC(=O)c3ccc(C(F)(F)F)cc3)c2)nc1Nc1ccc(N2CCOCC2)cc1,2.42 µM
11,CCOC(=O)c1sc(-c2cccc(NC(=O)c3cccc(F)c3)c2)nc1Nc1ccc(N2CCN(C)CC2)cc1,19.2 µM
12,NC(=O)c1sc(-c2cccc(NC(=O)c3ccc(C(F)(F)F)cc3)c2)nc1Nc1ccc(C(=O)N2CCOCC2)cc1,0.617 µM
13,CN1CCN(c2ccc(Nc3nc(-c4cccc(NC(=O)c5cccc(F)c5)c4)sc3C(=O)O)cc2)CC1,27.8 µM
14,CN1CCN(c2ccc(Nc3nc(-c4cccc(NC(=O)c5ccc(Cl)cc5)c4)sc3C(=O)O)cc2)CC1,0.134 µM
15,CN1CCN(c2ccc(Nc3nc(-c4cccc(NC(=O)c5ccc(C(F)(F)F)cc5)c4)sc3C(N)=O)cc2)CC1,0.206 µM
16,CCOC(=O)c1sc(-c2cccc(NC(=O)c3ccccc3F)c2)nc1Nc1ccc(N2CCN(C)CC2)cc1,2.1 µM
17,CCOC(=O)c1sc(-c2cccc(NC(=O)c3ccccc3)c2)nc1Nc1ccc(N2CCN(C)CC2)cc1,37.1 µM
18,CCOC(=O)c1sc(-c2cccc(NC(=O)c3ccco3)c2)nc1Nc1ccc(N2CCN(C)CC2)cc1,0.161 µM
19,CC(C)(C)c1ccc(C(=O)Nc2cccc(-c3nc(Nc4ccc(N5CCOCC5)cc4)c(C(N)=O)s3)c2)cc1,2.23 µM

# Tested on: Ramos
# Test: Antiproliferative activity against human Ramos cells at 40 uM measured after 72 hrs by CCK-8 assay relative to control
# Type: functional
# Conditions: Homo sapiens, Ramos, 72 h
# In short: (§1)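 Ramos or Raji cells in RPMI-1640 with 10% FBS and 1% penicillin-streptomycin at 37 °C, 5% CO2. Seeded at 2000–3000 cells/well one day before compound addition. Exposure 72 h, then CCK-8 with absorbance at 450 nm. […] Single-point inhibition at 40 µM reported as mean ± standard deviation.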
row,Compound,inhibition at 40 µM
1,CN1CCN(c2ccc(Nc3nc(-c4cccc(NC(=O)c5ccccc5F)c4)sc3C(=O)O)cc2)CC1,93.3%
2,CC(C)(C)c1ccc(C(=O)Nc2cccc(-c3nc(Nc4ccc(N5CCOCC5)cc4)c(C(=O)O)s3)c2)cc1,94.3%
3,CN1CCN(c2ccc(Nc3nc(-c4cccc(NC(=O)[C@H]5CC[C@H](C)CC5)c4)sc3C(N)=O)cc2)CC1,55%
4,NC(=O)c1sc(-c2cccc(NC(=O)c3ccc(F)cc3)c2)nc1Nc1ccc(N2CCOCC2)cc1,3.53%
5,O=C(Nc1cccc(-c2nc(Nc3ccc(N4CCOCC4)cc3)c(C(=O)O)s2)c1)c1ccc(C(F)(F)F)cc1,77.4%
6,CC(C)NC(=O)c1sc(-c2cccc(NC(=O)c3ccc(C(C)(C)C)cc3)c2)nc1Nc1ccc(N2CCOCC2)cc1,27.9%
7,NC(=O)c1sc(-c2cccc(NC(=O)c3ccc(C(F)(F)F)cc3)c2)nc1Nc1ccc(N2CCOCC2)cc1,25.2%
8,CN(C)c1ccc(C(=O)Nc2cccc(-c3nc(Nc4ccc(N5CCOCC5)cc4)c(C(=O)O)s3)c2)cc1,74.4%
9,CC(C)(C)c1ccc(C(=O)Nc2cccc(-c3nc(Nc4ccc(C(=O)N5CCOCC5)cc4)c(C(N)=O)s3)c2)cc1,85.2%
10,CCOC(=O)c1sc(-c2cccc(NC(=O)c3ccc(C(F)(F)F)cc3)c2)nc1Nc1ccc(N2CCOCC2)cc1,21.8%
11,CCOC(=O)c1sc(-c2cccc(NC(=O)c3cccc(F)c3)c2)nc1Nc1ccc(N2CCN(C)CC2)cc1,85.2%
12,NC(=O)c1sc(-c2cccc(NC(=O)c3ccc(C(F)(F)F)cc3)c2)nc1Nc1ccc(C(=O)N2CCOCC2)cc1,83.8%
13,CN1CCN(c2ccc(Nc3nc(-c4cccc(NC(=O)c5cccc(F)c5)c4)sc3C(=O)O)cc2)CC1,82.7%
14,CN1CCN(c2ccc(Nc3nc(-c4cccc(NC(=O)c5ccc(Cl)cc5)c4)sc3C(=O)O)cc2)CC1,71.6%
15,CN1CCN(c2ccc(Nc3nc(-c4cccc(NC(=O)c5ccc(C(F)(F)F)cc5)c4)sc3C(N)=O)cc2)CC1,97.8%
16,CCOC(=O)c1sc(-c2cccc(NC(=O)c3ccccc3F)c2)nc1Nc1ccc(N2CCN(C)CC2)cc1,96.3%
17,CCOC(=O)c1sc(-c2cccc(NC(=O)c3ccccc3)c2)nc1Nc1ccc(N2CCN(C)CC2)cc1,77.1%
18,CCOC(=O)c1sc(-c2cccc(NC(=O)c3ccco3)c2)nc1Nc1ccc(N2CCN(C)CC2)cc1,50.2%
19,CC(C)(C)c1ccc(C(=O)Nc2cccc(-c3nc(Nc4ccc(N5CCOCC5)cc4)c(C(N)=O)s3)c2)cc1,5.57%

# Tested on: Ramos
# Test: Antiproliferative activity against human Ramos cells measured after 72 hrs by CCK-8 assay
# Type: functional, cell-based
# Conditions: not given
# In short: as §1
row,Compound,IC50
1,CN1CCN(c2ccc(Nc3nc(-c4cccc(NC(=O)c5ccccc5F)c4)sc3C(=O)O)cc2)CC1,6.3 µM
2,CC(C)(C)c1ccc(C(=O)Nc2cccc(-c3nc(Nc4ccc(N5CCOCC5)cc4)c(C(=O)O)s3)c2)cc1,4.37 µM
3,O=C(Nc1cccc(-c2nc(Nc3ccc(N4CCOCC4)cc3)c(C(=O)O)s2)c1)c1ccc(C(F)(F)F)cc1,29.5 µM
4,CN(C)c1ccc(C(=O)Nc2cccc(-c3nc(Nc4ccc(N5CCOCC5)cc4)c(C(=O)O)s3)c2)cc1,24.5 µM
5,CC(C)(C)c1ccc(C(=O)Nc2cccc(-c3nc(Nc4ccc(C(=O)N5CCOCC5)cc4)c(C(N)=O)s3)c2)cc1,28.4 µM
6,CCOC(=O)c1sc(-c2cccc(NC(=O)c3cccc(F)c3)c2)nc1Nc1ccc(N2CCN(C)CC2)cc1,12.8 µM
7,NC(=O)c1sc(-c2cccc(NC(=O)c3ccc(C(F)(F)F)cc3)c2)nc1Nc1ccc(C(=O)N2CCOCC2)cc1,29.8 µM
8,CN1CCN(c2ccc(Nc3nc(-c4cccc(NC(=O)c5cccc(F)c5)c4)sc3C(=O)O)cc2)CC1,14 µM
9,CN1CCN(c2ccc(Nc3nc(-c4cccc(NC(=O)c5ccc(Cl)cc5)c4)sc3C(=O)O)cc2)CC1,23.3 µM
10,CN1CCN(c2ccc(Nc3nc(-c4cccc(NC(=O)c5ccc(C(F)(F)F)cc5)c4)sc3C(N)=O)cc2)CC1,1.58 µM
11,CCOC(=O)c1sc(-c2cccc(NC(=O)c3ccccc3F)c2)nc1Nc1ccc(N2CCN(C)CC2)cc1,2 µM
12,CCOC(=O)c1sc(-c2cccc(NC(=O)c3ccccc3)c2)nc1Nc1ccc(N2CCN(C)CC2)cc1,24.8 µM

# Tested on: Raji
# Test: Antiproliferative activity against human Raji cells at 40 uM measured after 72 hrs by CCK-8 assay relative to control
# Type: functional
# Conditions: Homo sapiens, Raji, 72 h
# In short: as §1
row,Compound,inhibition at 40 µM
1,CN1CCN(c2ccc(Nc3nc(-c4cccc(NC(=O)c5ccccc5F)c4)sc3C(=O)O)cc2)CC1,86.8%
2,CC(C)(C)c1ccc(C(=O)Nc2cccc(-c3nc(Nc4ccc(N5CCOCC5)cc4)c(C(=O)O)s3)c2)cc1,93.8%
3,CN1CCN(c2ccc(Nc3nc(-c4cccc(NC(=O)[C@H]5CC[C@H](C)CC5)c4)sc3C(N)=O)cc2)CC1,22.4%
4,NC(=O)c1sc(-c2cccc(NC(=O)c3ccc(F)cc3)c2)nc1Nc1ccc(N2CCOCC2)cc1,9.92%
5,O=C(Nc1cccc(-c2nc(Nc3ccc(N4CCOCC4)cc3)c(C(=O)O)s2)c1)c1ccc(C(F)(F)F)cc1,18.8%
6,CC(C)NC(=O)c1sc(-c2cccc(NC(=O)c3ccc(C(C)(C)C)cc3)c2)nc1Nc1ccc(N2CCOCC2)cc1,6.39%
7,NC(=O)c1sc(-c2cccc(NC(=O)c3ccc(C(F)(F)F)cc3)c2)nc1Nc1ccc(N2CCOCC2)cc1,7.48%
8,CN(C)c1ccc(C(=O)Nc2cccc(-c3nc(Nc4ccc(N5CCOCC5)cc4)c(C(=O)O)s3)c2)cc1,24.4%
9,CC(C)(C)c1ccc(C(=O)Nc2cccc(-c3nc(Nc4ccc(C(=O)N5CCOCC5)cc4)c(C(N)=O)s3)c2)cc1,33.4%
10,CCOC(=O)c1sc(-c2cccc(NC(=O)c3ccc(C(F)(F)F)cc3)c2)nc1Nc1ccc(N2CCOCC2)cc1,5.44%
11,CCOC(=O)c1sc(-c2cccc(NC(=O)c3cccc(F)c3)c2)nc1Nc1ccc(N2CCN(C)CC2)cc1,82.8%
12,NC(=O)c1sc(-c2cccc(NC(=O)c3ccc(C(F)(F)F)cc3)c2)nc1Nc1ccc(C(=O)N2CCOCC2)cc1,43.8%
13,CN1CCN(c2ccc(Nc3nc(-c4cccc(NC(=O)c5cccc(F)c5)c4)sc3C(=O)O)cc2)CC1,76.3%
14,CN1CCN(c2ccc(Nc3nc(-c4cccc(NC(=O)c5ccc(Cl)cc5)c4)sc3C(=O)O)cc2)CC1,90.9%
15,CN1CCN(c2ccc(Nc3nc(-c4cccc(NC(=O)c5ccc(C(F)(F)F)cc5)c4)sc3C(N)=O)cc2)CC1,91.8%
16,CCOC(=O)c1sc(-c2cccc(NC(=O)c3ccccc3F)c2)nc1Nc1ccc(N2CCN(C)CC2)cc1,89.8%
17,CCOC(=O)c1sc(-c2cccc(NC(=O)c3ccccc3)c2)nc1Nc1ccc(N2CCN(C)CC2)cc1,42%
18,CCOC(=O)c1sc(-c2cccc(NC(=O)c3ccco3)c2)nc1Nc1ccc(N2CCN(C)CC2)cc1,87.6%
19,CC(C)(C)c1ccc(C(=O)Nc2cccc(-c3nc(Nc4ccc(N5CCOCC5)cc4)c(C(N)=O)s3)c2)cc1,4.42%

# Tested on: Raji
# Test: Antiproliferative activity against human Raji cells measured after 72 hrs by CCK-8 assay
# Type: functional, cell-based
# Conditions: not given
# In short: as §1
row,Compound,IC50
1,CN1CCN(c2ccc(Nc3nc(-c4cccc(NC(=O)c5ccccc5F)c4)sc3C(=O)O)cc2)CC1,13.9 µM
2,CC(C)(C)c1ccc(C(=O)Nc2cccc(-c3nc(Nc4ccc(N5CCOCC5)cc4)c(C(=O)O)s3)c2)cc1,5.74 µM
3,CCOC(=O)c1sc(-c2cccc(NC(=O)c3cccc(F)c3)c2)nc1Nc1ccc(N2CCN(C)CC2)cc1,21.2 µM
4,NC(=O)c1sc(-c2cccc(NC(=O)c3ccc(C(F)(F)F)cc3)c2)nc1Nc1ccc(C(=O)N2CCOCC2)cc1,75.3 µM
5,CN1CCN(c2ccc(Nc3nc(-c4cccc(NC(=O)c5cccc(F)c5)c4)sc3C(=O)O)cc2)CC1,35.1 µM
6,CN1CCN(c2ccc(Nc3nc(-c4cccc(NC(=O)c5ccc(Cl)cc5)c4)sc3C(=O)O)cc2)CC1,7.02 µM
7,CN1CCN(c2ccc(Nc3nc(-c4cccc(NC(=O)c5ccc(C(F)(F)F)cc5)c4)sc3C(N)=O)cc2)CC1,3.21 µM
8,CCOC(=O)c1sc(-c2cccc(NC(=O)c3ccccc3F)c2)nc1Nc1ccc(N2CCN(C)CC2)cc1,9.27 µM
9,CCOC(=O)c1sc(-c2cccc(NC(=O)c3ccco3)c2)nc1Nc1ccc(N2CCN(C)CC2)cc1,15.1 µM
